Assay results reported in ChEMBL document CHEMBL1155225, “Investigation of functionally liver selective glucokinase activators for the treatment of type 2 diabetes” (J Med Chem, 2009).
In brackets after ≈: the same amount, converted by molar mass. Activity calls are given as the source filed them. No cut-off for these calls is given here.

How the values were obtained:
[1] = target: T1, Hexokinase-4 (Rattus norvegicus) (UniProt P17712); assay: Activation of glucokinase-mediated of glucose phosphorylation in Sprague-Dawley rat hepatocytes assessed as release of [3H]H2O from [2-3H]glucose at 30 uM after 3 hrs; format: cell-based; details: Hepatocyte
T1 sequence (whole entry): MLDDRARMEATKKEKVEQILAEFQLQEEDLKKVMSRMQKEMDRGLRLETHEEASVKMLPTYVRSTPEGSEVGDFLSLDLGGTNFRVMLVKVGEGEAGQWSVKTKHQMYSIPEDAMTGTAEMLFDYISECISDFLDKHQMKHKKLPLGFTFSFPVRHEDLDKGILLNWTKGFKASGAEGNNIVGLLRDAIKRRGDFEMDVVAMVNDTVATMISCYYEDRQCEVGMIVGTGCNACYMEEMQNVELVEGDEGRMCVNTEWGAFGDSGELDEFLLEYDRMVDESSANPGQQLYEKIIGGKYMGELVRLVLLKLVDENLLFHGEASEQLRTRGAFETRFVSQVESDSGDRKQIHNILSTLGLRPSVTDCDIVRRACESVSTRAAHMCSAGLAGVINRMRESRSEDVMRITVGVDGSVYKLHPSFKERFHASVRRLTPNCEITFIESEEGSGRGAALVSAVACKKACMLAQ
Procedure, shortened: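 Hepatocytes from overnight-fasted male Sprague-Dawley rats by collagenase perfusion, cultured 16-20 h at 37 °C, 5% CO2 in serum-free DMEM with 5 mM glucose plus dexamethasone. Preincubated 3 h at 37 °C in serum-free DMEM, 5 mM glucose, with DMSO or 30 μM compound, then 30 min with [2-3H]glucose. Medium collected into 0.1 M HCl; detritiated glucose (nmol/h per 10^6 cells) as % increase over vehicle; quadruplicate, mean ± SEM, Student's t test.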

[2] = Metabolic stability in human liver microsomes assessed as half life; format: ADME, Microsome
Procedure, shortened: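 Compound incubated at 1 μM with human liver microsomes plus selected cofactors (NADPH, UDPGA); clearance followed at 4 time points as % test compound remaining, giving half-life.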

[3] = target: T2, Hexokinase-4 (Homo sapiens) (UniProt P35557); assay: Activation of His-tagged human recombinant liver glucokinase expressed in Escherichia coli BL21 (DE3) assessed as drug level required for half-maximal activation; format: single protein
T2 sequence (whole entry): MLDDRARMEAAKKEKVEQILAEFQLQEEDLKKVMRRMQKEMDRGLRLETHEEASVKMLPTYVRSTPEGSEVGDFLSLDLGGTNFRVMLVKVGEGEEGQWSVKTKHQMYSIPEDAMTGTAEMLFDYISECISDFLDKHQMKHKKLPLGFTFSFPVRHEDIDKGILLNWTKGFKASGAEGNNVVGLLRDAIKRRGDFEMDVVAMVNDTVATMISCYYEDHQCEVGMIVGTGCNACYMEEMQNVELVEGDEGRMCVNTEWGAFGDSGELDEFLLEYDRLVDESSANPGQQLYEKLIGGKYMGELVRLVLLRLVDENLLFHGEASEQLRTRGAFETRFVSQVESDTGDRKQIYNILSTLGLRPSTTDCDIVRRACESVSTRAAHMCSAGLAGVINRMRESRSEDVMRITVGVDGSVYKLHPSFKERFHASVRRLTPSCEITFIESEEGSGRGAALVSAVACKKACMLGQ
Procedure, shortened: (§1)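 Recombinant human liver GK (aa 17-466), His-tagged, expressed in E. coli BL21 Star (DE3), nickel affinity purified, tag cleaved (GPGSM left), then anion exchange and gel filtration to >95%.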

Mus musculus [4] = assay: Reduction in glucose excursion in C57BL/6 mouse at 50 mg/kg, po in microemulsion administered 30 mins before glucose challenge measured at 4 hrs postdose by oral glucose tolerance test; format: functional, organism-based; set-up: dose 50 mg/kg; details: C57BL6
Procedure, shortened: (§2)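 C57BL6 mice grouped by matched 0-h plasma glucose; compound given by oral gavage (5 mL/kg) at 50 mg/kg (or 72 mg/kg) in microemulsion (Cremophor RH40, corn oil-monodiglyceride, propylene glycol, ethanol; diluted 2:3 with water) or in water; oral glucose 1 g/kg 30 min later. Blood sampled at 0.5, 1, 2 and 4 h post-dosing for glucose (meter) and insulin; % reduction from control.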

[5] = Permeability at 5 to 10 uM at pH 4, 6.8 and 8 by PAMPA; details: pH 4, 6.8, 8, 10 µM
[6] = Aqueous solubility by HPLC analysis; format: physicochemical; details: buffer
Mus musculus [7] = assay: Reduction in glucose excursion in C57BL/6 mouse at 10 mg/kg, iv administered 30 mins before glucose challenge measured at 2 hrs postdose by oral glucose tolerance test; format: functional, C57BL6; set-up: scale not given: the % may be the effect or the level left
Procedure, shortened: (§3)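 Normal C57BL6 mice, compound given IV at 10 mg/kg. Oral glucose at 1 g/kg 30 min after dosing. Plasma glucose read by glucose meter at 0 h and at 0.5, 1, 2 and 4 h post-dose. Reported as % reduction from vehicle control at the stated time, with significance at p < 0.05 or the p-value given.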

Mus musculus [8] = assay: Reduction in glucose excursion in C57BL/6 mouse at 50 mg/kg, po in water administered 30 mins before glucose challenge measured at 0.5 hr postdose by oral glucose tolerance test; format: functional, C57BL6; set-up: scale not given: the % may be the effect or the level left
Procedure, shortened: as §3, with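 “mice dosed by oral gavage” for “mice, compound given IV”, “50 mg/kg, with water as vehicle.” for “10 mg/kg.”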

Mus musculus [9] = assay: Increase in insulin release from beta cells in po dosed C57BL/6 mouse after glucose challenge; format: functional, organism-based; details: C57BL6
Mus musculus [10] = assay: Reduction in glucose excursion in C57BL/6 mouse at 72 mg/kg, po in microemulsion administered 30 mins before glucose challenge measured up to 6 hrs postdose by oral glucose tolerance test; format: functional, organism-based; set-up: dose 72 mg/kg; details: C57BL6
[11] = target: T2, Hexokinase-4 (Homo sapiens); assay: Activation of His-tagged human recombinant liver glucokinase expressed in Escherichia coli BL21 (DE3) assessed as drug level required for half-maximal activation for sigmoid activation curve; procedure, shortened: as §1
Mus musculus [12] = assay: Increase in basal insulin release from beta cells in po dosed C57BL/6 mouse; format: functional, organism-based; details: C57BL6
Mus musculus [13] = assay: Reduction in glucose excursion in C57BL/6 mouse at 50 mg/kg, po in water administered 30 mins before glucose challenge measured at 2 hrs postdose by oral glucose tolerance test; format: functional, C57BL6; set-up: scale not given: the % may be the effect or the level left; procedure, shortened: as §2
[14] = Intrinsic solubility in neutral pH by HPLC analysis; format: physicochemical
Mus musculus [15] = assay: Reduction in glucose excursion in C57BL/6 mouse at 50 mg/kg, po in water administered 30 mins before glucose challenge measured at 1 hr postdose by oral glucose tolerance test; format: functional, C57BL6; set-up: scale not given: the % may be the effect or the level left; procedure, shortened: as §2

COc1ccc2nc(NC(=O)C(CC3CCCC3)c3ccc(S(=O)(=O)NCc4cccnc4)cc3)sc2n1 (stereo unspecified)
Activity [1]: 281%
half-life [2]: < 1.5 min
Activity [3]: 377 nM
Activity (Mus musculus [4]): inactive
logPm [5]: -4.6

COc1ccc2nc(NC(=O)C(CC3CCCC3)c3ccc(S(=O)(=O)NCc4ccncc4)cc3)sc2n1 (stereo unspecified)
half-life [2]: < 1.5 min
Activity [3]: 207 nM
solubility [6]: 10 µg/mL (≈ 18.1 µM)
logPm [5]: -4.3

COc1ccc2nc(NC(=O)C(CC3CCCC3)c3ccc(S(=O)(=O)N4CCNCC4)cc3)sc2n1.Cl (stereo unspecified)
half-life [2]: < 1.5 min
Activity [3]: 50 nM
Activity (Mus musculus [7]): 26%
Activity (Mus musculus [8]): 22%
logPm [5]: -4.9

COc1ccc2nc(NC(=O)C(CC3CCCC3)c3ccc(S(=O)(=O)NCc4ccccn4)cc3)sc2n1 (stereo unspecified)
Activity [3]: 180 nM
solubility [6]: 10 µg/mL (≈ 18.1 µM)

COc1ccc2nc(NC(=O)C(CC3CCCC3)c3ccc(S(=O)(=O)N4CCN(C)CC4)cc3)sc2n1 (stereo unspecified)
Activity [1]: 498%
half-life [2]: 9.1 min
Activity [3]: 39 nM
Activity (Mus musculus [9]): inactive
Activity (Mus musculus [10]): Active
Activity [11]: 11 mM
solubility [6]: 50 µg/mL (≈ 92 µM)
Activity (Mus musculus [12]): inactive
logPm [5]: -3.9

COc1ccc2nc(NC(=O)C(CC3CCCC3)c3ccc(S(=O)(=O)NCC(=O)O)cc3)sc2n1 (stereo unspecified)
half-life [2]: 27.2 min
Activity [3]: 1860 nM
Activity (Mus musculus [13]): 20%
logPm [5]: -4.4
solubility [14]: > 570 µg/mL
Activity (Mus musculus [15]): 26%
